From ChEMBL document CHEMBL1138683 (J Med Chem, 2004)

Tests used:
[1] = Anticonvulsant activity administered intra peritoneally to mouse for toxicity; settings: in vivo, ip
Mus musculus [2] = assay: Anticonvulsant activity administered intra peritoneally to mouse at subcutaneous metrazol test; assay type: functional; settings: sc
Mus musculus [3] = assay: Anticonvulsant activity administered intra peritoneally to mouse at maximal electro shock test; the interval in parenthesis stands for 95% confidence interval; assay type: functional
[4] = Anti convulsant activity administered intra peritoneally to mouse for toxicity at 4 hr with dose of 30 mg/kg; 0/2= No of animals exhibiting toxicity /No of animals tested; assay type: organism-based; design: dose 30 mg/kg; settings: in vivo, ip
[5] = Anti convulsant activity administered intra peritoneally to mouse for toxicity at 4 hr with dose of 100 mg/kg; 0/4= No of animals exhibiting toxicity /No of animals tested; assay type: organism-based; design: dose 100 mg/kg; settings: in vivo, ip
[6] = Anti convulsant activity administered intra peritoneally to mouse for toxicity at 4 hr with dose of 300 mg/kg; 1/2= No of animals exhibiting toxicity /No of animals tested; assay type: organism-based; design: dose 300 mg/kg; settings: in vivo, ip
[7] = Anti convulsant activity administered intra peritoneally to mouse for toxicity at 0.5 hr with dose of 30 mg/kg; 0/4= No of animals exhibiting toxicity /No of animals tested; assay type: organism-based; design: dose 30 mg/kg; settings: in vivo, ip
[8] = Anti convulsant activity administered intra peritoneally to mouse for toxicity at 0.5 hr with dose of 100 mg/kg; 0/8= No of animals exhibiting toxicity /No of animals tested; assay type: organism-based; design: dose 100 mg/kg; settings: in vivo, ip
[9] = Anti convulsant activity administered intra peritoneally to mouse for toxicity at 0.5 hr with dose of 300 mg/kg; 4/4= No of animals exhibiting toxicity /No of animals tested; assay type: organism-based; design: dose 300 mg/kg; settings: in vivo, ip
Mus musculus [10] = assay: Anti convulsant activity administered intra peritoneally to mouse at maximal electroshock test at 4 hr after the drug administered with dose of 30 mg/kg; 0/1= No of animals protected /No of animals tested; assay type: functional
Mus musculus [11] = assay: Anti convulsant activity administered intra peritoneally to mouse at maximal electroshock test at 4 hr after the drug administered with dose of 100 mg/kg; 0/3= No of animals protected /No of animals tested; assay type: functional
Mus musculus [12] = assay: Anti convulsant activity administered intra peritoneally to mouse at maximal electroshock test at 4 hr after the drug administered with dose of 300 mg/kg; 0/1= No of animals protected /No of animals tested; assay type: functional
Mus musculus [13] = assay: Anti convulsant activity administered intra peritoneally to mouse at maximal electroshock test at 0.5 h after the drug administered with dose of 30 mg/kg; 0/1= No of animals protected /No of animals tested; assay type: functional
Mus musculus [14] = assay: Anti convulsant activity administered intra peritoneally to mouse for subcutaneous metrazol test at 4 hr after the drug administered with dose of 30 mg/kg; 0/1= No of animals protected /No of animals tested; assay type: functional; settings: route intraperitoneal
Mus musculus [15] = assay: Anti convulsant activity administered intra peritoneally to mouse at maximal electroshock test at 0.5 hr after the drug administered with dose of 100 mg/kg; 0/3= No of animals protected /No of animals tested; assay type: functional
Mus musculus [16] = assay: Anti convulsant activity administered intra peritoneally to mouse at maximal electroshock test at 0.5 hr after the drug administered with dose of 300 mg/kg; 1/1= No of animals protected /No of animals tested; assay type: functional
Mus musculus [17] = assay: Anti convulsant activity administered intra peritoneally to mouse for subcutaneous metrazol test at 4 hr after the drug administered with dose of 100 mg/kg; 0/1= No of animals protected /No of animals tested; assay type: functional
Rattus norvegicus [18] = assay: Anticonvulsant activity after oral administration of 100 mg/kg dose after 30 min in rats; +means 25% of animal protected; assay type: functional, organism-based; design: dose 100 mg/kg
In short: (§1)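 Oral dosing of rats at a single dose, compound dissolved or suspended in 0.5% methylcellulose. Protection in the MES or scMet test checked 15 min, 30 min, 1 h, 2 h and 4 h after dosing. Scored as 25/50/75/100% of animals protected (+ to ++++), – for none.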

Rattus norvegicus [19] = assay: Anticonvulsant activity after oral administration of 50 mg/kg dose after 30 min in rats; ++ means 50% of animals protected; assay type: functional, organism-based; design: dose 50 mg/kg
In short: (§2)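 Rats dosed orally with compound dissolved or suspended in 0.5% methylcellulose (0.04 mL per 10 g body weight). Anticonvulsant protection (MES or scMet) and toxicity scored at 15 min, 30 min, 1 h, 2 h and 4 h after dosing. Graded in steps of 25% of animals protected or showing toxicity.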

Mus musculus [20] = assay: Anti convulsant activity administered intra peritoneally to mouse for subcutaneous metrazol test at 4 hr with dose of 300 mg/kg; 0/1= No of animals protected /No of animals tested; assay type: functional
Mus musculus [21] = assay: Anti convulsant activity administered intra peritoneally to mouse for subcutaneous metrazol test at 0.5 hr with dose of 30 mg/kg; 0/1= No of animals protected /No of animals tested; assay type: functional
Mus musculus [22] = assay: Anti convulsant activity administered intra peritoneally to mouse for subcutaneous metrazol test at 0.5 hr with dose of 100 mg/kg; 0/1= No of animals protected /No of animals tested; assay type: functional
Mus musculus [23] = assay: Anti convulsant activity administered intra peritoneally to mouse for subcutaneous metrazol test at 0.5 h with dose of 300 mg/kg; 0/1= No of animals protected /No of animals tested; assay type: functional
[24] = Anti convulsant activity administered intra peritoneally to mouse for toxicity at 4 hr with dose of 300 mg/kg; 0/2= No of animals exhibiting toxicity /No of animals tested; assay type: organism-based; design: dose 300 mg/kg; settings: in vivo, ip
[25] = Anti convulsant activity administered intra peritoneally to mouse for toxicity at 0.5 hr with dose of 100 mg/kg; 1/8= No of animals exhibiting toxicity /No of animals tested; assay type: organism-based; design: dose 100 mg/kg; settings: in vivo, ip
Mus musculus [26] = assay: Anti convulsant activity administered intra peritoneally to mouse at maximal electroshock test at 4 hr after the drug administered with dose of 300 mg/kg; 1/1= No of animals protected /No of animals tested; assay type: functional
Rattus norvegicus [27] = assay: Anticonvulsant activity after oral administration of 100 mg/kg dose after 1 hr in rats; + means 25% of the animals protected; assay type: functional, organism-based; design: dose 100 mg/kg; in short: as §1
Rattus norvegicus [28] = assay: Anticonvulsant activity after oral administration of 100 mg/kg dose after 2 hr in rats; + means 25% of the animals protected; assay type: functional, organism-based; design: dose 100 mg/kg; in short: as §1
Rattus norvegicus [29] = assay: Anticonvulsant activity after oral administration of 50 mg/kg dose after 4 hr in rats;+ means 25% of the animals protected; assay type: functional, organism-based; design: dose 50 mg/kg; in short: as §2
Rattus norvegicus [30] = assay: Anticonvulsant activity after oral administration of 50 mg/kg dose after 15 min in rats; ++ means 50% of the animal protected; assay type: functional, organism-based; design: dose 50 mg/kg; in short: as §1
Rattus norvegicus [31] = assay: Anticonvulsant activity after oral administration of 50 mg/kg dose after 2 hr in rats; ++ means 50% of the animal is protected; assay type: functional, organism-based; design: dose 50 mg/kg; in short: as §1
Rattus norvegicus [32] = assay: Anticonvulsant activity after oral administration of 50 mg/kg dose after 30 min in rats; + means 25% of the animal protected; assay type: functional, organism-based; design: dose 50 mg/kg; in short: as §1
Rattus norvegicus [33] = assay: Anticonvulsant activity after oral administration of 100 mg/kg dose after 15 min in rats;+means 25% of the animals protected; assay type: functional, organism-based; design: dose 100 mg/kg; in short: as §1
[34] = Anti convulsant activity administered intra peritoneally to mouse for toxicity at 4 hr with dose of 100 mg/kg; 1/4= No of animals exhibiting toxicity /No of animals tested; assay type: organism-based; design: dose 100 mg/kg; settings: in vivo, ip
Rattus norvegicus [35] = assay: Anticonvulsant activity after oral administration of 50 mg/kg dose after 30 min in rats; +means 25% of animal protected; assay type: functional, organism-based; design: dose 50 mg/kg; in short: as §2
Rattus norvegicus [36] = assay: Anticonvulsant activity after oral administration of 50 mg/kg dose after 2 hr in rats; ++ means 50% of animals protected; assay type: functional, organism-based; design: dose 50 mg/kg; in short: as §1
Rattus norvegicus [37] = assay: Anticonvulsant activity after oral administration of 50 mg/kg dose after 4 hr in rats; + means 25% of the animal protected; assay type: functional, organism-based; design: dose 50 mg/kg; in short: as §2
Rattus norvegicus [38] = assay: Anticonvulsant activity after oral administration of 50 mg/kg dose after 30 min in rats; + means 25% of animals protected; assay type: functional, organism-based; design: dose 50 mg/kg; in short: as §1
Rattus norvegicus [39] = assay: Anticonvulsant activity after oral administration of 50 mg/kg dose after 1 hr in rats; +means25% of animals protected; assay type: functional, organism-based; design: dose 50 mg/kg; in short: as §1
[40] = Anti convulsant activity administered intra peritoneally to mouse for toxicity at 0.5 hr with dose of 300 mg/kg; 2/4= No of animals exhibiting toxicity /No of animals tested; assay type: organism-based; design: dose 300 mg/kg; settings: in vivo, ip
Mus musculus [41] = assay: Anti convulsant activity administered intra peritoneally to mouse at maximal electroshock test at 0.5 h after the drug administered with dose of 300 mg/kg; 0/1= No of animals protected /No of animals tested; assay type: functional

| Compound | Toxicity [4] | Toxicity [5] | Toxicity [7] | Toxicity [8] | Toxicity [9] | Activity (Mus musculus [10]) | Activity (Mus musculus [11]) | Activity (Mus musculus [12]) | Activity (Mus musculus [13]) | Activity (Mus musculus [14]) | Activity (Mus musculus [15]) | Activity (Mus musculus [16]) | Activity (Mus musculus [17]) | Activity (Mus musculus [20]) | Activity (Mus musculus [21]) | Activity (Mus musculus [22]) | Activity (Mus musculus [23]) | Toxicity [24] | Toxicity [25] | Activity (Rattus norvegicus [27]) | other results |
| --- | --- | --- | --- | --- | --- | --- | --- | --- | --- | --- | --- | --- | --- | --- | --- | --- | --- | --- | --- | --- | --- |
| CC1(C)C(C(=O)NCO)C1(C)C | – | – | – | – | – | – | – | – | – | – | – | – | – | – | – | – | – | – | – | – | TD50 [1]: 146 mg/kg; ED50 (Mus musculus [2]): 120 mg/kg; ED50 (Mus musculus [3]): > 220 mg/kg |
| CN(C)C(=O)C1C(C)(C)C1(C)C | 0 | 0 | 0 | 0 | 4 | 0 | 0 | 0 | 0 | 0 | 0 | 1 | 0 | 0 | 0 | 0 | 0 | – | – | – | Toxicity [6]: 1; Activity (Rattus norvegicus [18]): 25% of animal protected; Activity (Rattus norvegicus [19]): 25% of animal protected |
| CNC(=O)NC(=O)C1C(C)(C)C1(C)C | 0 | 0 | 0 | – | 4 | 0 | 0 | – | 0 | 0 | 0 | 1 | 0 | 0 | 0 | 0 | 0 | 0 | 1 | 25% of the animal protected | Activity (Mus musculus [26]): 1; Activity (Rattus norvegicus [28]): 25% of the animal protected; Activity (Rattus norvegicus [29]): 25% of the animal protected; Activity (Rattus norvegicus [30]): 25% of the animal protected; Activity (Rattus norvegicus [31]): 25% of the animal protected; Activity (Rattus norvegicus [32]): 25% of the animal protected; Anticonvulsant Activity (Rattus norvegicus [33]): 25% of the animals protected |
| CC1(C)C(C(=O)NC2CC2)C1(C)C | 0 | – | 0 | 0 | 4 | 0 | 0 | 0 | 0 | 0 | 0 | 1 | 0 | 0 | 0 | 0 | 0 | 0 | – | – | Toxicity [34]: 1; Activity (Rattus norvegicus [35]): 25% of animal protected; Activity (Rattus norvegicus [36]): 25% of animal protected; Activity (Rattus norvegicus [37]): 25% of animal protected; Activity (Rattus norvegicus [38]): 25% of animal protected; Activity (Rattus norvegicus [39]): 25% of animal protected |
| CN(CCO)C(=O)C1C(C)(C)C1(C)C | 0 | – | 0 | – | – | 0 | 0 | 0 | 0 | 0 | 0 | – | 0 | 0 | 0 | 0 | 0 | 0 | 1 | 25% of the animals protected | Toxicity [34]: 1; Toxicity [40]: 2; Activity (Mus musculus [41]): 0 |
